Results on 15 compounds are retold here after ChEMBL document CHEMBL1139931, “Synthesis and structure-activity relationships of novel pyrimido[1,2-b]indazoles as potential anticancer agents against A-549 cell lines” (2007).

This assay concerns A549. Briefly: Anticancer activity against human A549 cells at 1 nM after 12 hrs. It counts as functional. The following applies: A549, 12 h. Summed up:
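A-549 cells seeded at 10,000 cells/well in 96-well plates, recovered overnight in 5% CO2, then exposed 12 h to compound at 1 nM/ml (in 1% DMSO in PBS). MTT added from a 5 mg/ml PBS stock, 5 h at 37 °C, medium removed, formazan dissolved in DMSO for 5 min at 37 °C. Growth inhibition read at 550 nm; duplicate runs.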

The compound `N#Cc1c(-c2ccccc2)cc(C(F)(F)F)c2c1nn1c(C(F)(F)F)cc(-c3ccccc3)nc21` had an inhibition at 0.001 µM of 16.2%.

Take `CCOC(=O)c1cnc2c3c(-c4ccccc4)cc(C(F)(F)F)c(C#N)c3nn2c1O`: the inhibition at 0.001 µM came to 8.24%. In the case of `N#Cc1c(C(F)(F)F)cc(-c2ccccc2)c2c1nn1c(-c3ccccc3)cc(-c3ccccc3)nc21`, testing at 0.001 µM gave an inhibition of 5.96%. `N#Cc1c(-c2ccccc2)cc(C(F)(F)F)c2c1nn1c(C(F)(F)F)cc(C(F)(F)F)nc21` showed an inhibition at 0.001 µM of 4.54%.

For the compound `CCOC(=O)c1cnc2c3c(-c4ccccc4)cc(C(F)(F)F)c(C#N)c3nn2c1N`, 0.001 µM produced 11% inhibition. With `Cc1cc(-c2ccccc2)nc2c3c(C(F)(F)F)cc(-c4ccccc4)c(C#N)c3nn12`, the inhibition at 0.001 µM worked out at 13.3%. As for `N#Cc1c(C(F)(F)F)cc(-c2ccccc2)c2c1nn1c(C(F)(F)F)cc(-c3ccccc3)nc21`, 0.001 µM produced 8.9% inhibition. For `Cc1cc(C)n2nc3c(C#N)c(-c4ccccc4)cc(C(F)(F)F)c3c2n1`, the inhibition at 0.001 µM was determined as 3.74%.

Consider `Cc1cc(-c2ccccc2)n2nc3c(C#N)c(C(F)(F)F)cc(-c4ccccc4)c3c2n1`, for which the inhibition at 0.001 µM was 4.8%. The compound `N#Cc1c(C(F)(F)F)cc(-c2ccccc2)c2c1nn1c(C(F)(F)F)cc(C(F)(F)F)nc21` showed an inhibition at 0.001 µM of 10.2%. With `Cc1ccc(-c2cc(C(F)(F)F)n3nc4c(C#N)c(C(F)(F)F)cc(-c5ccccc5)c4c3n2)cc1`, the inhibition at 0.001 µM amounted to 6.77%. `Cc1cc(=O)n2nc3c(C#N)c(C(F)(F)F)cc(-c4ccccc4)c3c2[nH]1` showed an inhibition at 0.001 µM of 0.44%. In turn, `CCOC(=O)c1cnc2c3c(C(F)(F)F)cc(-c4ccccc4)c(C#N)c3nn2c1N` displayed an inhibition at 0.001 µM of 10.7%. `COc1cc([C@@H]2c3cc4c(cc3[C@@H](O[C@@H]3O[C@@H]5CO[C@@H](C)O[C@H]5[C@H](O)[C@H]3O)[C@H]3COC(=O)[C@H]23)OCO4)cc(OC)c1O` [ETOPOSIDE]: the inhibition at 0.001 µM stood at 1.15%. Under `Cc1cc(C(F)(F)F)n2nc3c(C#N)c(C(F)(F)F)cc(-c4ccccc4)c3c2n1` stands 6.44%.
